Only some compounds are listed: those with a hit (about 3.3% of all), similar ones and a draw of the others.
PRMT1 FP inh: inhibitors of human PRMT1 | AID 652257 | 370,000 tested, 1.3% active | Q99873 | recombinant PRMT1, activity-based probe fluorescence polarization | inhibition, % at 2.79 µM;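 active means inhibition above about 21% made by adding two undisclosed values, limit read from the data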
Target sequence (Q99873 whole entry, looked up): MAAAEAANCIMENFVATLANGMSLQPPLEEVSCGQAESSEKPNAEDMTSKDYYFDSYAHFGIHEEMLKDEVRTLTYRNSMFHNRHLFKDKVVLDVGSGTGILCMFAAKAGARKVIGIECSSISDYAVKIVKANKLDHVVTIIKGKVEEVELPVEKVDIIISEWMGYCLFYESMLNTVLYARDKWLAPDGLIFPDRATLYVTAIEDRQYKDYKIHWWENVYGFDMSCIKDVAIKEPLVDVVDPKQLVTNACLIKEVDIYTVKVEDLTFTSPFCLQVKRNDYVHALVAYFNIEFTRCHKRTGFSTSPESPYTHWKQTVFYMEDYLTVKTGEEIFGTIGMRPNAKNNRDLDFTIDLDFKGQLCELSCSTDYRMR
LEDGF integ inh: blocks HIV-1 LEDGF/p75-dependent DNA integration | TR-FRET IN-LEDGF/p75 DNA integration, Eu/Cy5 | inhibition, % at 3.7 µM | 370,000 tested, 0.64% active;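 active means inhibition above the screen-wide mean plus 3 SD, cut at about 13% in these data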;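 further: signal is the Cy5 over europium emission ratio at 671 and 618 nm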
SIAE inh: human SIAE inhibition, primary screen. SIAE FP-Rh probe binding, fluorescence polarization. inhibition, % at 9.66 µM. 370,000 tested, 0.69% active;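 active means inhibition above a cutoff: mean of compounds within the control limits plus 3 SD of those, cut at about 17% in these data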
UHRF1 binding: human UHRF1 methylated DNA binding inhibitors; Q96T88; UHRF1 binding to methylated oligo, TR-FRET; inhibition, % at 4.4 µM; 370,000 tested, 0.75% active; in the data active means inhibition above about 21%;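 further: UHRF1 SRA domain binding a hemimethylated CpG hairpin DNA probe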
TDP2 inh: TDP2 (human) inhibition, absorbance primary screen; recombinant TDP2, T5PNP hydrolysis, p-nitrophenol absorbance 415 nm; O95551; 370,000 tested, 0.34% active; inhibition, % at 12.8 µM;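 active means inhibition above the mean of all tested compounds plus 3 SD, set per campaign, cut at about 25% in these data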
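Assay system: recombinant human TDP2 / Reagent: T5PNP substrate at 5 mM, a TopII-DNA adduct mimic / Measured by: epi absorbance from released p-nitrophenol / Evaluation: % inhibition relative to enzyme-containing and enzyme-free wells / Control set: enzyme-free and DMSO wells / Replicates: each compound tested once, singlicate / Schedule: enzyme reaction with compound for 2 h at 37 °C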
MBD2 inh: blocks human MBD2 binding to methylated DNA; Q9UBB5; TR-FRET, MBD2 binding to methylated oligonucleotide; inhibition, % at 4.4 µM; 370,000 tested, 0.31% active; in the data active means inhibition above about 13%
TDP2 confirm: confirmation of human TDP2 inhibitors | shares compounds with TDP2 inh | recombinant human TDP2, absorbance read-out | inhibition, % at 12.8 µM | 1,100 tested, 22% active | AID 743263; in the data active means inhibition above about 25%
IN multimer up: HIV-1 integrase multimerization activation, counter-screen; 2,000 tested, 17% active; shares compounds with LEDGF integ inh; AID 1053131; TR-FRET HIV-1 integrase multimerization, biochemical; activation, % at 7.7 µM; in the data active means activation above about 8.9%
TRFRET interf: optically interferes with TR-FRET readout in LEDGF counter-screen | shares compounds with LEDGF integ inh | TR-FRET optical interference counterscreen, HIV-1 IN multimerization | inhibition, % at 7.7 µM | 2,000 tested, under 10 active | AID 1053135;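 active means inhibition above the mean over all tested compounds plus 3 SD, which no compound reached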
LEDGF integ conf: confirmation of HIV-1 LEDGF/p75-dependent integration inhibitors; shares compounds with LEDGF integ inh; TR-FRET LEDGF/p75-dependent HIV-1 integration, biochemical; 2,000 tested, 36% active; inhibition, % at 3.7 µM; in the data active means inhibition above about 14%
Hits are given with their value; ! = not active in a repeat.

`CCOc1ccc2nc(NC(=S)N(C)C)sc2c1` gave PRMT1 FP inh inactive, LEDGF integ inh 14, SIAE inh inactive, UHRF1 binding inactive, TDP2 inh 26, MBD2 inh inactive, TDP2 confirm inactive, IN multimer up inactive, TRFRET interf inactive and LEDGF integ conf inactive.
For Cc1ccccc1-c1cc2c(nn1)-c1ccccc1C2=O the results were PRMT1 FP inh inactive, LEDGF integ inh 61, SIAE inh inactive, UHRF1 binding inactive, TDP2 inh 63, MBD2 inh inactive, TDP2 confirm 50, IN multimer up inactive, TRFRET interf inactive and LEDGF integ conf 40.
COC1=C(Nc2ccc(OC)cc2)C(=O)c2ccccc2C1=O was read as PRMT1 FP inh inactive, LEDGF integ inh 18, SIAE inh inactive, UHRF1 binding inactive, TDP2 inh 60, MBD2 inh inactive, TDP2 confirm inactive, IN multimer up inactive, TRFRET interf inactive and LEDGF integ conf inactive.
Screening CC(=O)CC[C@@H]1CC[C@]2(CCCN(C(=O)c3ccno3)C2)O1 returned PRMT1 FP inh inactive, LEDGF integ inh inactive, SIAE inh inactive, UHRF1 binding inactive, TDP2 inh inactive and MBD2 inh inactive.
`COc1cccc(C#Cc2ccc3c(c2)O[C@H](CN(C)C)[C@@H](C)CN([C@@H](C)CO)S3(=O)=O)c1` gave PRMT1 FP inh inactive, LEDGF integ inh inactive, SIAE inh inactive, UHRF1 binding inactive, TDP2 inh inactive and MBD2 inh inactive.
CN(C)c1ccc(C=Nc2ccc(N(C)C)cc2)cc1 was read as PRMT1 FP inh 22, LEDGF integ inh 35, SIAE inh inactive, UHRF1 binding inactive, TDP2 inh 28, MBD2 inh inactive, TDP2 confirm inactive, IN multimer up inactive, TRFRET interf inactive and LEDGF integ conf inactive.
For CC1=NN(c2ccc(C)c(C)c2)C(=O)C1C(c1cccc(O)c1)C1C(=O)N(c2ccc(C)c(C)c2)N=C1C (stereo not drawn) the results were PRMT1 FP inh inactive, LEDGF integ inh 42, SIAE inh inactive, UHRF1 binding inactive, TDP2 inh 80, MBD2 inh inactive, TDP2 confirm inactive, IN multimer up inactive, TRFRET interf inactive and LEDGF integ conf inactive.
`CC(=O)N(/N=C1\Sc2ccccc2C1=O)c1ccccc1C` gave PRMT1 FP inh inactive, LEDGF integ inh 34, SIAE inh inactive, UHRF1 binding inactive, TDP2 inh 63, MBD2 inh inactive, TDP2 confirm 63, IN multimer up inactive, TRFRET interf inactive and LEDGF integ conf 44.
Screening CCc1nnc(N/N=C/c2c(Cl)cccc2Cl)n1N returned PRMT1 FP inh inactive, LEDGF integ inh 49, SIAE inh inactive, UHRF1 binding inactive, TDP2 inh 60, MBD2 inh inactive, TDP2 confirm inactive, IN multimer up inactive, TRFRET interf inactive and LEDGF integ conf inactive.
Screening Cc1ccc(S(=O)(=O)Nc2cc(C(=O)O)ccc2N2CCC(C)CC2)cc1C returned PRMT1 FP inh inactive, LEDGF integ inh inactive, SIAE inh inactive, UHRF1 binding inactive, TDP2 inh inactive and MBD2 inh inactive.
Cc1ccc(S(=O)(=O)NC2=C(N3CCN(c4ccccc4F)CC3)C(=O)c3ccccc3C2=O)cc1 was read as PRMT1 FP inh inactive, LEDGF integ inh 15!, SIAE inh inactive, UHRF1 binding inactive, TDP2 inh 25!, MBD2 inh inactive, TDP2 confirm inactive, IN multimer up inactive, TRFRET interf inactive and LEDGF integ conf inactive.
Screening CC(=O)c1cccc(NC(=O)N2CCc3ccccc3C2)c1 returned PRMT1 FP inh inactive, LEDGF integ inh inactive, SIAE inh inactive, UHRF1 binding inactive, TDP2 inh inactive and MBD2 inh inactive.
For O=C(O)c1ccc(NC2=C/C(=N/S(=O)(=O)c3ccccc3)c3ccccc3C2=O)cc1 the results were PRMT1 FP inh inactive, LEDGF integ inh 49, SIAE inh inactive, UHRF1 binding inactive, TDP2 inh 72, MBD2 inh inactive, TDP2 confirm 77, IN multimer up inactive, TRFRET interf inactive and LEDGF integ conf 72.
`C=CCn1c(NC(=O)c2ccccc2Cl)c(C#N)c2nc3ccccc3nc21` gave PRMT1 FP inh inactive, LEDGF integ inh 30, SIAE inh inactive, UHRF1 binding inactive, TDP2 inh 79, MBD2 inh 18, TDP2 confirm 45, IN multimer up inactive, TRFRET interf inactive and LEDGF integ conf 72.
Screening CCOC(=O)[C@]12CCCC3=C1N(CCC3)C(=O)[C@@H](CC(=O)NCCCCc1ccccc1)C2 returned PRMT1 FP inh inactive, LEDGF integ inh inactive, SIAE inh inactive, UHRF1 binding inactive, TDP2 inh inactive and MBD2 inh inactive.
`O=C(CSc1ccc2nnc(-c3ccc(F)cc3)n2n1)NCc1ccco1` gave PRMT1 FP inh inactive, LEDGF integ inh inactive, SIAE inh inactive, UHRF1 binding inactive, TDP2 inh inactive and MBD2 inh inactive.
For O=C1C(O)=C(O)C(=O)c2ccccc21 the results were PRMT1 FP inh inactive, LEDGF integ inh 16, SIAE inh inactive, UHRF1 binding inactive, TDP2 inh 57, MBD2 inh inactive, TDP2 confirm 72, IN multimer up inactive, TRFRET interf inactive and LEDGF integ conf 41.
`CC(C)[C@H](NS(=O)(=O)c1ccc2c(c1)OCCO2)C(=O)OCC(=O)Nc1ccccc1Cl` gave PRMT1 FP inh inactive, LEDGF integ inh inactive, SIAE inh inactive, UHRF1 binding inactive, TDP2 inh inactive and MBD2 inh inactive.
`COc1ccc(C(O)c2nccc3cc(OC)c(OC)cc23)cc1OC` (stereo not drawn) gave PRMT1 FP inh inactive, LEDGF integ inh 29, SIAE inh inactive, UHRF1 binding inactive, TDP2 inh 34, MBD2 inh inactive, TDP2 confirm inactive, IN multimer up inactive, TRFRET interf inactive and LEDGF integ conf inactive.
COc1ccc(OC)c(NC(=O)CCN2CCN(C)CC2)c1 was read as PRMT1 FP inh inactive, LEDGF integ inh inactive, SIAE inh inactive, UHRF1 binding inactive, TDP2 inh inactive and MBD2 inh inactive.
`O=C(NCc1ccco1)C1CCCN(S(=O)(=O)c2ccccc2F)C1` (stereo not drawn) gave PRMT1 FP inh inactive, LEDGF integ inh inactive, SIAE inh inactive, UHRF1 binding inactive, TDP2 inh inactive and MBD2 inh inactive.
`O=C1NC(=Nc2ccc(O)cc2)S/C1=C/c1ccco1` gave PRMT1 FP inh inactive, LEDGF integ inh inactive, SIAE inh inactive, UHRF1 binding inactive, TDP2 inh inactive and MBD2 inh inactive.
